In ChEMBL document CHEMBL1926649, “New cholesterol esterase inhibitors based on rhodanine and thiazolidinedione scaffolds” (Bioorg Med Chem, 2011):

Assays:
[1] = Inhibition of pig pancreatic cholesterol esterase preincubated for 5 mins by spectrophotometry; parameters: species or system Sus scrofa
In short: (§1)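 Porcine CEase in 100 mM sodium phosphate, 100 mM NaCl, pH 7.0, with 6 mM taurocholate (final), 3% acetonitrile, 3% DMSO. Inhibitor pre-mixed with 200 µM pNPB for 5 min at 25 °C. Reaction started with enzyme (10 ng/mL final), A405 followed for 6 min. Rates taken from linear steady-state turnover. Duplicates at five inhibitor concentrations. Residual activity at infinite [I] and IC50 come from non-linear regression of rate versus [I].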

Acetylcholinesterase = Acetylcholinesterase (Electrophorus electricus, UniProt O42275); test: Inhibition of Electrophorus electricus acetylcholinesterase preincubated for 15 mins by spectrophotometry
Sus scrofa [2] = species: Sus scrofa; test: Inhibition of pig pancreatic cholesterol esterase assessed as residual enzyme activity at infinite compound concentration preincubated for 5 mins by spectrophotometry; in short: as §1
[3] = Selectivity ratio of IC50 for Electrophorus electricus acetylcholinesterase to IC50 for pig cholesterol esterase
In short: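 IC50 ratio taken between two assays. AChE: E. electricus enzyme, 15 min preincubation, ATCh 500 µM with DTNB, read at 412 nm, pH 7.3. Porcine CEase: 10 ng/mL, 5 min preincubation of inhibitor with substrate, pNPB 200 µM with taurocholate 6 mM, read at 405 nm, pH 7.0.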

[4] = Mixed inhibition of pig pancreatic cholesterol esterase preincubated for 5 mins by specific velocity plot analysis; parameters: species or system Sus scrofa
In short: (§2)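 Porcine CEase, pNPB hydrolysis read at 405 nm, 25 °C, pH 7.0 phosphate/NaCl buffer with 6 mM taurocholate. Quadruplicates covered five inhibitor levels (2–10 µM) crossed with five substrate levels (100–300 µM), after a 5 min preincubation. The uninhibited rate at 200 µM substrate was set to 100%. Ki, α and β come from replots of specific velocity using σ/[1+σ], with σ = [S]/Km and a separately determined Km.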

Sus scrofa [5] = species: Sus scrofa; test: Ratio of binding affinity to free pig pancreatic cholesterol esterase to binding affinity to substrate-bound pig pancreatic cholesterol esterase; in short: as §2

Sequence of Acetylcholinesterase (O42275 whole entry): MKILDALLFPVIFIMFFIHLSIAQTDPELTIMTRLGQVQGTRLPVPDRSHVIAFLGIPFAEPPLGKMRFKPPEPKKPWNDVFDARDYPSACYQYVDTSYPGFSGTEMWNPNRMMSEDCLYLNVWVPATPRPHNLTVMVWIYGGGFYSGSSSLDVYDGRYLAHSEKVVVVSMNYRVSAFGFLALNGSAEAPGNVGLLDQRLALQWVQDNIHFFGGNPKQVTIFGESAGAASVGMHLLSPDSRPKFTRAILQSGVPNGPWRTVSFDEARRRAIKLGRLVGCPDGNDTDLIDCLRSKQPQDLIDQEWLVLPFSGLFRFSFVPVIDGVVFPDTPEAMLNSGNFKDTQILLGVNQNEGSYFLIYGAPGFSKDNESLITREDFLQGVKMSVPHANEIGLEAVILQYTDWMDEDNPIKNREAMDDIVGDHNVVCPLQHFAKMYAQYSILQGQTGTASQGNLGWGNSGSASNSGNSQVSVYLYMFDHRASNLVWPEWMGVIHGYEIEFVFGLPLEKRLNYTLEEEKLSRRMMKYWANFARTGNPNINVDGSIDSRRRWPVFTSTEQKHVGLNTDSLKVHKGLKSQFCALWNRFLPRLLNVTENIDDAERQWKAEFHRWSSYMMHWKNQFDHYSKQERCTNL

| SMILES | IC50 [1] [µM] | IC50 (Acetylcholinesterase) [µM] | Activity (Sus scrofa [2]) [%] | Ratio IC50 [3] | Ki [4] [µM] | Ratio (Sus scrofa [5]) |
| --- | --- | --- | --- | --- | --- | --- |
| CCCc1ccccc1NC(=O)[C@H](COCc1ccccc1)NC(=O)c1ccc(/C=C2\SC(=S)NC2=O)cc1 | 1.44 | 25 | 25 | 17 | – | – |
| CCCc1ccccc1OCC(O)COc1ccc(/C=C2\SC(=S)NC2=O)cc1 (racemic) | 1.76 | 5.14 | 18 | – | 1.22 | 5.5 |
| CCCc1ccccc1NC(=O)[C@H](C)NC(=O)c1ccc(/C=C2\SC(=O)NC2=O)cc1 | 54 | > 100 | – | – | – | – |
| O=C1NC(=S)S/C1=C\c1ccc(C(=O)O)cc1 | > 100 | > 100 | – | – | – | – |
| CCCc1ccccc1NC(=O)[C@H](COC(C)(C)C)NC(=O)c1ccc(/C=C2\SC(=O)NC2=O)cc1 | 85 | 66 | – | – | – | – |
| CCCc1ccccc1OCC(O)COc1ccc(/C=C2\SC(=O)NC2=O)cc1 (racemic) | 5.89 | > 100 | 17 | > 15 | – | – |
| O=C1NC(=O)/C(=C/c2ccc(C(=O)O)cc2)S1 | > 100 | > 100 | – | – | – | – |
| CCCc1ccccc1NC(=O)[C@H](COC(C)(C)C)NC(=O)c1ccc(/C=C2\SC(=S)NC2=O)cc1 | 6.07 | 21.6 | – | – | – | – |
| CCCc1ccccc1NC(=O)[C@H](Cc1ccccc1)NC(=O)c1ccc(/C=C2\SC(=O)NC2=O)cc1 | 40 | 14 | – | – | – | – |
| CCCc1ccccc1NC(=O)[C@H](Cc1ccccc1)NC(=O)c1ccc(/C=C2\SC(=S)NC2=O)cc1 | 40 | 43 | – | – | – | – |
| CCCc1ccccc1NC(=O)[C@H](CO)NC(=O)c1ccc(/C=C2\SC(=S)NC2=O)cc1 | 31 | > 100 | – | – | – | – |
| CCCc1ccccc1NC(=O)[C@H](Cc1ccc(O)cc1)NC(=O)c1ccc(/C=C2\SC(=S)NC2=O)cc1 | 14.5 | 57 | – | – | – | – |
| O=C1NC(=O)/C(=C/c2ccccc2)S1 | > 100 | > 100 | – | – | – | – |
| CCCc1ccccc1NC(=O)[C@H](C)NC(=O)c1ccc(/C=C2\SC(=S)NC2=O)cc1 | 50 | > 100 | – | – | – | – |
| CCCc1ccccc1NC(=O)[C@H](CO)NC(=O)c1ccc(/C=C2\SC(=O)NC2=O)cc1 | 5.7 | > 100 | 12 | > 15 | – | – |
